Assay results taken from ChEMBL document CHEMBL1781883, “Design of novel neurokinin 1 receptor antagonists based on conformationally constrained aromatic amino acids and discovery of a potent chimeric opioid agonist-neurokinin 1 receptor antagonist” (J Med Chem, 2011).
The source made the active and inactive calls. The calls are words filed in the database; no cut-off is given here.

Tests used:
Substance-P receptor [1] = biological target: T1, Substance-P receptor (Homo sapiens, UniProt P25103); experiment: Agonist activity at human NK1 receptor expressed in CHO-K1 cells at 10^-4 M after 30 mins by aequorin luminescence assay; assay type: functional, cell-based
T1 sequence (P25103 whole entry): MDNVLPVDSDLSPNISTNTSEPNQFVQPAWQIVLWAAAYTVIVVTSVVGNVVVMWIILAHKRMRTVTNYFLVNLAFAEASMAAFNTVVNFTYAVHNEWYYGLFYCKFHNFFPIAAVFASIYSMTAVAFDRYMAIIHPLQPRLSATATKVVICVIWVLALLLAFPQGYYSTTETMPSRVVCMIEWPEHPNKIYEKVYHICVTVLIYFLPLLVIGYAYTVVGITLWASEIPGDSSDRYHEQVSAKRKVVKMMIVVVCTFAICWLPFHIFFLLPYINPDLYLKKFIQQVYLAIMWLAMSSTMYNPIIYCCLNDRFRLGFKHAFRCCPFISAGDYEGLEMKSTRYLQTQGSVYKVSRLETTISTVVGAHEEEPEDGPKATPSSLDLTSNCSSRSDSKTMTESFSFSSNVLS
How it was run: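 CHO-K1 cells stably expressing human NK1R and transfected with apoaequorin; loaded 4 h with 5 μM coelenterazine h in BSA-medium, diluted 10-fold, further 30 min. Compound added to wells; cells (2.5 × 10^4) injected, light read every second for 30 s, then 10 nM ATP injected as positive control and read 10 s more. Duplicates; expressed as % of luminescence at 10^-4 M SP.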

Substance-P receptor [2] = biological target: T1, Substance-P receptor; experiment: Antagonist activity at human NK1 receptor expressed in CHO-K1 cells assessed as inhibition of substance P-induced calcium-dependent aequorine luminescence; assay type: functional, cell-based; conditions: read-out: pA2 (converted)
How it was run: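 Aequorin-expressing CHO-K1/hNK1 cells charged 4 h with 5 μM coelenterazine h, then diluted and held 30 min. SP series 10^-11 to 10^-4 M combined with test compound at 10^-8 to 10^-4 M; cell injection started 30 s luminescence read, then 10 nM ATP control.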

Substance-P receptor [3] = biological target: T1, Substance-P receptor; experiment: Displacement of [3H]SP from human recombinant NK1 receptor expressed in CHO cells after 20 mins by liquid scintillation counting; assay type: cell-based
How it was run: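 Crude membranes from hNK1/CHO cells; 20 µg incubated with 0.4 nM [3H]SP and six test concentrations in duplicate, 50 mM Tris pH 7.4 with 5 mM MgCl2, bacitracin, bestatin, captopril, PMSF; 25 °C, 20 min. Nonspecific binding with 10 µM SP. Filtration on PEI-soaked GF/B, scintillation counting; IC50 by nonlinear regression, Ki by Cheng–Prusoff; three independent experiments, mean ± SEM.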

Substance-P receptor [4] = biological target: T1, Substance-P receptor; experiment: Antagonist activity at NK1 receptor; assay type: functional

Row | Structure (SMILES) | Activity (Substance-P receptor [1]) | Kb (Substance-P receptor [2]) | Ki (Substance-P receptor [3]) | IC50 (Substance-P receptor [4])
1 | CC(=O)N[C@H]1Cc2ccccc2[C@@H](c2ccccc2)N(CC(=O)NCc2cc(C(F)(F)F)cc(C(F)(F)F)c2)C1=O | inactive |  |  | 
2 | CC(=O)N[C@@H]1Cc2ccccc2[C@@H](c2ccccc2)N(CC(=O)N(C)Cc2cc(C(F)(F)F)cc(C(F)(F)F)c2)C1=O | inactive |  |  | 
3 | CC(=O)N[C@H]1Cc2ccccc2CN(CC(=O)NCc2cc(C(F)(F)F)cc(C(F)(F)F)c2)C1=O | inactive | 631 nM | 387 nM | 
4 | CC(=O)N[C@H]1Cc2ccccc2CN(CC(=O)N(C)Cc2cc(C(F)(F)F)cc(C(F)(F)F)c2)C1=O | inactive | 3.98 nM | 27 nM | 
5 | CC(=O)N1Cc2ccccc2C[C@H]1C(=O)NCc1cc(C(F)(F)F)cc(C(F)(F)F)c1 | inactive |  |  | 
6 | CC(=O)N[C@H]1Cc2ccccc2[C@@H](c2ccccc2)N(CC(=O)N(C)Cc2cc(C(F)(F)F)cc(C(F)(F)F)c2)C1=O | inactive |  |  | 
7 | CC(=O)N1Cc2ccccc2C[C@H]1C(=O)N(C)Cc1cc(C(F)(F)F)cc(C(F)(F)F)c1 | inactive | 31.6 nM | 32 nM | 
8 | O=C1O[C@@H](Cc2c[nH]c3ccccc23)C(=O)N1Cc1cc(C(F)(F)F)cc(C(F)(F)F)c1 |  |  |  | 25 nM

Continued, values first:

Row | Activity (Substance-P receptor [1]) | Kb (Substance-P receptor [2]) | Ki (Substance-P receptor [3]) | IC50 (Substance-P receptor [4]) | Structure (SMILES)
9 | inactive |  |  |  | CC(=O)N[C@H]1Cc2c([nH]c3ccccc23)CN(CC(=O)N(C)Cc2cc(C(F)(F)F)cc(C(F)(F)F)c2)C1=O
10 | inactive |  |  |  | CC(=O)N[C@H]1Cc2c([nH]c3ccccc23)CN(Cc2cc(C(F)(F)F)cc(C(F)(F)F)c2)C1=O
11 | inactive |  |  |  | CC(=O)N[C@@H]1Cc2c([nH]c3ccccc23)CN(CC(=O)N(C)Cc2cc(C(F)(F)F)cc(C(F)(F)F)c2)C1=O
12 | inactive |  |  |  | CC(=O)N1Cc2[nH]c3ccccc3c2C[C@@H]1C(=O)N(C)Cc1cc(C(F)(F)F)cc(C(F)(F)F)c1
13 | inactive |  |  |  | CC(=O)N1Cc2[nH]c3ccccc3c2C[C@H]1C(=O)N(C)Cc1cc(C(F)(F)F)cc(C(F)(F)F)c1
